Activity calls are given as the source filed them. No cut-off for these calls is given here.
Experiments:
[1] = molecular target: Dual specificity mitogen-activated protein kinase kinase 1 (Homo sapiens) (UniProt Q02750); test: Inhibition of human MKK1 assessed as remaining activity at 10 uM in presence of ATP by radiometric kinase assay relative to control
[2] = molecular target: Mitogen-activated protein kinase 11 (Homo sapiens) (UniProt Q15759); test: Inhibition of human p38b MAPK assessed as remaining activity at 10 uM in presence of ATP by radiometric kinase assay relative to control
[3] = molecular target: cAMP-dependent protein kinase (PKA) (Homo sapiens) (UniProt P22694+P17612+P22612); test: Inhibition of human PKA assessed as remaining activity at 10 uM in presence of ATP by radiometric kinase assay relative to control; type: protein assay
[4] = molecular target: Ribosomal protein S6 kinase alpha-5 (Homo sapiens) (UniProt O75582); test: Inhibition of human MSK1 assessed as remaining activity at 10 uM in presence of ATP by radiometric kinase assay relative to control
[5] = molecular target: MAP kinase-interacting serine/threonine-protein kinase 2 (Homo sapiens) (UniProt Q9HBH9); test: Inhibition of human MNK2 assessed as remaining activity at 10 uM in presence of ATP by radiometric kinase assay relative to control
[6] = molecular target: Calcium/calmodulin-dependent protein kinase kinase 2 (Homo sapiens) (UniProt Q96RR4); test: Inhibition of human CAMKKb assessed as remaining activity at 10 uM in presence of ATP by radiometric kinase assay relative to control
[7] = molecular target: Aurora kinase B (Homo sapiens) (UniProt Q96GD4); test: Inhibition of human AuroraB assessed as remaining activity at 10 uM in presence of ATP by radiometric kinase assay relative to control
[8] = molecular target: Maternal embryonic leucine zipper kinase (Homo sapiens) (UniProt Q14680); test: Inhibition of human MELK assessed as remaining activity at 10 uM in presence of ATP by radiometric kinase assay relative to control
[9] = molecular target: Dual specificity tyrosine-phosphorylation-regulated kinase 1A (Homo sapiens) (UniProt Q13627); test: Inhibition of human DYRK1A assessed as remaining activity at 10 uM in presence of ATP by radiometric kinase assay relative to control
[10] = molecular target: Homeodomain-interacting protein kinase 3 (Homo sapiens) (UniProt Q9H422); test: Inhibition of human HIPK3 assessed as remaining activity at 10 uM in presence of ATP by radiometric kinase assay relative to control
[11] = molecular target: Serine/threonine-protein kinase 26 (Homo sapiens) (UniProt Q9P289); test: Inhibition of human MST4 assessed as remaining activity at 10 uM in presence of ATP by radiometric kinase assay relative to control
[12] = molecular target: Tyrosine-protein kinase Yes (Homo sapiens) (UniProt P07947); test: Inhibition of human YES1 assessed as remaining activity at 10 uM in presence of ATP by radiometric kinase assay relative to control
[13] = molecular target: Insulin receptor (Homo sapiens) (UniProt P06213); test: Inhibition of human IR assessed as remaining activity at 10 uM in presence of ATP by radiometric kinase assay relative to control
[14] = molecular target: High affinity nerve growth factor receptor (Homo sapiens) (UniProt P04629); test: Inhibition of human TrkA assessed as remaining activity at 10 uM in presence of ATP by radiometric kinase assay relative to control
[15] = molecular target: Interleukin-1 receptor-associated kinase 1 (Homo sapiens) (UniProt P51617); test: Inhibition of human IRAK1 assessed as remaining activity at 10 uM in presence of ATP by radiometric kinase assay relative to control
[16] = molecular target: Proto-oncogene tyrosine-protein kinase Src (Homo sapiens) (UniProt P12931); test: Inhibition of human Src assessed as remaining activity at 10 uM in presence of ATP by radiometric kinase assay relative to control
[17] = molecular target: Ribosomal protein S6 kinase alpha-1 (Homo sapiens, UniProt Q15418); test: Inhibition of human RSK1 at 10 uM in presence of ATP by radiometric kinase assay relative to control
[18] = molecular target: Serine/threonine-protein kinase BRSK1 (Homo sapiens, UniProt Q8TDC3); test: Inhibition of human BRSK1 by FRET based Z-LYTE kinase assay
[19] = Inhibition of human CDK2/Cyclin A by FRET based Z-LYTE kinase assay
HT-29 [20] = test: Induction of cell cycle arrest in etoposide induced human HT-29 cells assessed as increase in accumulation of cells at S phase at 1 to 5 uM incubated for 24 hrs by BrdU and PI staining based flow cytometry analysis; type: functional; conditions: dose 1-5 µM
In short: (§1)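 HT29 cells exposed for 24h, stained with bromodeoxyuridine and propidium iodide, and cell-cycle distribution measured by flow cytometry.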

HT-29 [21] = test: Induction of cell cycle arrest in etoposide induced human HT-29 cells assessed as decrease in accumulation of cells at G2/M phase at 1 to 5 uM incubated for 24 hrs by BrdU and PI staining based flow cytometry analysis; type: functional; conditions: dose 1-5 µM; in short: as §1
[22] = Clearance in BALB/C mouse plasma at 10 mg/kg, po by LC/MS-MS analysis; type: ADME, organism-based
In short: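 Female BALB/c mice received a single 10mg/kg bolus i.v. or p.o. Plasma (and spleen homogenate) extracted with methanol containing internal standards. Concentrations were measured by LC/MS-MS and PK parameters calculated with modelling software.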

Mus musculus [23] = test: In vivo inhibition of CHK1 in CRTac:Ncr-Fox1 mouse xenografted with human HT-29 cells assessed as reduction of phosphorylation of CHK1 on S296 at 50 mg/kg, po administered for 24 hrs by Western blotting analysis; type: functional, organism-based
In short: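 HT29 s.c. xenografts in female athymic nude mice. Single gemcitabine dose 100mg/kg i.v. on day 0, then one inhibitor dose 50 or 100mg/kg p.o. (DPTW vehicle) 24h later. Tumors taken 24h after the last dose, western blotted, and signals quantified by normalizing to GAPDH.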

Mus musculus [24] = test: In vivo inhibition of CHK1 in CRTac:Ncr-Fox1 athymic mouse xenografted with human Calu-6 cells assessed as inhibition of CHK1 phosphorylation on S296 at 150 mg/kg, po in presence of gemcitabine and carboplatin by Western blotting analysis; type: functional, organism-based
In short: (§2)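 Female CRTac:Ncr-Fox1(nu) athymic mice carried s.c. Calu6 xenografts. Tumors were taken 6h after the last inhibitor dose, lysed in CHAPS buffer, and immunoblotted with GAPDH as loading control.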

Mus musculus [25] = test: In vivo inhibition of CHK1 in CRTac:Ncr-Fox1 athymic mouse xenografted with human Calu-6 cells assessed as enhanced phosphorylation of CHK1 on S345 at 150 mg/kg, po in presence of gemcitabine and carboplatin by Western blotting analysis; type: functional, organism-based; in short: as §2
Mus musculus [26] = test: In vivo inhibition of total CHK1 in CRTac:Ncr-Fox1 athymic mouse xenografted with human Calu-6 cells at 150 mg/kg, po in presence of gemcitabine and carboplatin by ELISA analysis; type: functional, organism-based
[27] = Toxicity in Emu-Myc driven transgenic mouse transplant model of B-cell lymphoma assessed as change in body weight at 150 mg/kg, po administered for 9 days; type: organism-based; conditions: in vivo, 216 h, time 9 day

Sequence of Proto-oncogene tyrosine-protein kinase Src (Homo sapiens) (P12931 2-536 limits assumed): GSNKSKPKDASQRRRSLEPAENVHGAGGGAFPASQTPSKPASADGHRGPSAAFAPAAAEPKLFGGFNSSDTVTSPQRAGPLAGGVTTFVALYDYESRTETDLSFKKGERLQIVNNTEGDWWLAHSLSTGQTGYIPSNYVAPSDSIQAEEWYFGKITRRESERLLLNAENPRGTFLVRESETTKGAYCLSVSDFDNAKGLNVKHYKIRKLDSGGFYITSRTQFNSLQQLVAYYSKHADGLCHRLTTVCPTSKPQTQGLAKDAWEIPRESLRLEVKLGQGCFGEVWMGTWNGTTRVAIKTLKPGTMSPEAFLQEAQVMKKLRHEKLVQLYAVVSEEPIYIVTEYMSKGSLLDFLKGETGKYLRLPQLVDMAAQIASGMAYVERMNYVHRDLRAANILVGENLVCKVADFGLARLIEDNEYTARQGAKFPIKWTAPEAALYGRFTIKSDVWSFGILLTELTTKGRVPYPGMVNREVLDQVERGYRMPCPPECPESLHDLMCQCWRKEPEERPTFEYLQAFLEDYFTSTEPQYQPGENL
Sequence of Ribosomal protein S6 kinase alpha-1 (Q15418 whole entry): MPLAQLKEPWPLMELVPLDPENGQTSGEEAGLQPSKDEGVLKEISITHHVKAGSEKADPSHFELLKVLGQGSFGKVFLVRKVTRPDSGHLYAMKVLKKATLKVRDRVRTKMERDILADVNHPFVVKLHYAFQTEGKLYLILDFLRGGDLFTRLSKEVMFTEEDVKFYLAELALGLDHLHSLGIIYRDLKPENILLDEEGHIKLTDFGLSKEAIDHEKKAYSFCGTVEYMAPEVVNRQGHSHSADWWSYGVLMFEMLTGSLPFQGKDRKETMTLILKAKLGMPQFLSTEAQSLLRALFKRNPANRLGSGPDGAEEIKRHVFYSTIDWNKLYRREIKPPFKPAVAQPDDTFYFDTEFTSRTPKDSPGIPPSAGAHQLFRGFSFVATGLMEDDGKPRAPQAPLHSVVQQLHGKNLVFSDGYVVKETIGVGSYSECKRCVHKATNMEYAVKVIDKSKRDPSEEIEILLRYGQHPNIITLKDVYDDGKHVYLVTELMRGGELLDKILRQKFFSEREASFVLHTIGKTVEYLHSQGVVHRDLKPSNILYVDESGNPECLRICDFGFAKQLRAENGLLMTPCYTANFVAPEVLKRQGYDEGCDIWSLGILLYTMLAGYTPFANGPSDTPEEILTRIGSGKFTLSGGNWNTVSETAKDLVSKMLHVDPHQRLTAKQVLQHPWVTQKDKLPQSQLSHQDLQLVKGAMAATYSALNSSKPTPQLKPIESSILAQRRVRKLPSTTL
Sequence of Serine/threonine-protein kinase BRSK1 (Q8TDC3 whole entry): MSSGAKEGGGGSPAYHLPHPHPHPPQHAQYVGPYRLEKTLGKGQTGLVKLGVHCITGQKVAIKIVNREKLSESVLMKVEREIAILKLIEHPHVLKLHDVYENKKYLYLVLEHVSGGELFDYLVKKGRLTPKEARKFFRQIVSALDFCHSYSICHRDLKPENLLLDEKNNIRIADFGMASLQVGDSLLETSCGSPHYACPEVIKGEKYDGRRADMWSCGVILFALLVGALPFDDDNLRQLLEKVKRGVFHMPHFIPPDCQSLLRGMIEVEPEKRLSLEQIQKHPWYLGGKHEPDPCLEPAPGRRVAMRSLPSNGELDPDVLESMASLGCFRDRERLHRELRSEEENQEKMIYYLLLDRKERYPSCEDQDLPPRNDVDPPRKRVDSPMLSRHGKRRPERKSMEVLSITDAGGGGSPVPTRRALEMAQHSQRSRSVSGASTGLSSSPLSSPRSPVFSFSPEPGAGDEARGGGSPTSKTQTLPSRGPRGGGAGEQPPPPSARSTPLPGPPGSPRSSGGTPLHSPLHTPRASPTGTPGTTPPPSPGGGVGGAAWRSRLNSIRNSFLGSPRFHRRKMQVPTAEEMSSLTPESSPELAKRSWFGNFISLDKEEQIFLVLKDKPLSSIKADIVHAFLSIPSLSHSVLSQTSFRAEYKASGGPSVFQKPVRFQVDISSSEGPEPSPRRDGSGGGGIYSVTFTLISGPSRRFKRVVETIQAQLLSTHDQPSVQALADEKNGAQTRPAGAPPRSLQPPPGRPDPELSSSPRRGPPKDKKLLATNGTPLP
Sequence of Mitogen-activated protein kinase 11 (Homo sapiens) (Q15759 whole entry): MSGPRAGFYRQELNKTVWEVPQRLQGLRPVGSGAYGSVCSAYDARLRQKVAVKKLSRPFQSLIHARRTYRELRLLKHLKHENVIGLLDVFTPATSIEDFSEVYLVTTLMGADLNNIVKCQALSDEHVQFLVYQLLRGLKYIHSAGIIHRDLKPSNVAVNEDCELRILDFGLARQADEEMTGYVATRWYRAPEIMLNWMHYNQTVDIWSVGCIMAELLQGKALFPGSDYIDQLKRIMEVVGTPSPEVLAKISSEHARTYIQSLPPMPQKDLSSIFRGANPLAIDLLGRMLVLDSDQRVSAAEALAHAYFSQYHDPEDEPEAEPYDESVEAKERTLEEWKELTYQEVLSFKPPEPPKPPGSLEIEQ
Sequence of Dual specificity mitogen-activated protein kinase kinase 1 (Homo sapiens) (Q02750 whole entry): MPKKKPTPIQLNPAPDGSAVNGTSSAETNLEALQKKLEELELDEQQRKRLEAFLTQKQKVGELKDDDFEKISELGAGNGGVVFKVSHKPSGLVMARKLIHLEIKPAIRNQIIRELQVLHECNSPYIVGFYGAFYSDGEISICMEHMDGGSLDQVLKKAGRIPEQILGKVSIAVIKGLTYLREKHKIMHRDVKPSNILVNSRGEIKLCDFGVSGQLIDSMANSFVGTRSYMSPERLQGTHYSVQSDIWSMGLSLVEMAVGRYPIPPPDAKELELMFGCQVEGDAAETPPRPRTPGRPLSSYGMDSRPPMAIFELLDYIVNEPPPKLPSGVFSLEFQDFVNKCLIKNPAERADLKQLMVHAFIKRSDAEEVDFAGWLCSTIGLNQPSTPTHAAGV
Sequence of Insulin receptor (Homo sapiens) (P06213 28-758 limits assumed): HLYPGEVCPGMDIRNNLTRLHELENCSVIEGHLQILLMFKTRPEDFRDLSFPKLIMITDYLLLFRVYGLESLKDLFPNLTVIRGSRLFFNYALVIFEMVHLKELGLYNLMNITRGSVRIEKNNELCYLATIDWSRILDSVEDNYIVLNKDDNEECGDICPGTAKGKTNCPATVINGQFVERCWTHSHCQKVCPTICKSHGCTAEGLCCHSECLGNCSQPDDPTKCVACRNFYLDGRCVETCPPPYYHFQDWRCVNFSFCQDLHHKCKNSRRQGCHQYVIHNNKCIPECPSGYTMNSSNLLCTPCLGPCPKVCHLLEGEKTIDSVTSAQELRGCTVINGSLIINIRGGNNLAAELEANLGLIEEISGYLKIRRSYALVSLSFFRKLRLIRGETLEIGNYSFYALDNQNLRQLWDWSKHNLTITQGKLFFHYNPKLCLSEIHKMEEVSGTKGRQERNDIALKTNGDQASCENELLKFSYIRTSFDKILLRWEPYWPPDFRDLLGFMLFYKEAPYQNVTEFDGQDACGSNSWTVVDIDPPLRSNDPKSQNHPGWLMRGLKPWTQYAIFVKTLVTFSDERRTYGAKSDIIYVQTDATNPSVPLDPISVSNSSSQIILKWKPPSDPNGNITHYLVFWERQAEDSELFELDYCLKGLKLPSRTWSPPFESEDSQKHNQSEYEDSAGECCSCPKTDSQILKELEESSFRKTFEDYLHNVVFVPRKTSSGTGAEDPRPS
Sequence of Insulin receptor (Homo sapiens) (P06213 763-1382 limits assumed): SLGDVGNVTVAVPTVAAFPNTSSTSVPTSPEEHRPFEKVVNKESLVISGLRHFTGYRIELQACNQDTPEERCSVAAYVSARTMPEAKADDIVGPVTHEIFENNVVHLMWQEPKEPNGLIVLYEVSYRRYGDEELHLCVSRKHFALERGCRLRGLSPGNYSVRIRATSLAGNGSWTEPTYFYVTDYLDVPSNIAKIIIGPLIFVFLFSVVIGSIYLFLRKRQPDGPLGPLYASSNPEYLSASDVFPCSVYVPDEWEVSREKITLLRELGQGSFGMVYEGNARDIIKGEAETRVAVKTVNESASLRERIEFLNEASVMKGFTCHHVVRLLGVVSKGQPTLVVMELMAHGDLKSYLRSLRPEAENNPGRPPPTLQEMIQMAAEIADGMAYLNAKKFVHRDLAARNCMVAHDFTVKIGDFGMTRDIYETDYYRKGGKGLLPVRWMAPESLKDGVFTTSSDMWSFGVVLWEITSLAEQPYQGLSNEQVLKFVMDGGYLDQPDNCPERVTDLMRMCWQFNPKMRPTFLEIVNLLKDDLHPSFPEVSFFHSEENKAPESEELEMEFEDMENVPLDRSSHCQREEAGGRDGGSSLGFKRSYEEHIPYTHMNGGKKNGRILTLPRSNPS
Sequence of Maternal embryonic leucine zipper kinase (Homo sapiens) (Q14680 whole entry, looked up): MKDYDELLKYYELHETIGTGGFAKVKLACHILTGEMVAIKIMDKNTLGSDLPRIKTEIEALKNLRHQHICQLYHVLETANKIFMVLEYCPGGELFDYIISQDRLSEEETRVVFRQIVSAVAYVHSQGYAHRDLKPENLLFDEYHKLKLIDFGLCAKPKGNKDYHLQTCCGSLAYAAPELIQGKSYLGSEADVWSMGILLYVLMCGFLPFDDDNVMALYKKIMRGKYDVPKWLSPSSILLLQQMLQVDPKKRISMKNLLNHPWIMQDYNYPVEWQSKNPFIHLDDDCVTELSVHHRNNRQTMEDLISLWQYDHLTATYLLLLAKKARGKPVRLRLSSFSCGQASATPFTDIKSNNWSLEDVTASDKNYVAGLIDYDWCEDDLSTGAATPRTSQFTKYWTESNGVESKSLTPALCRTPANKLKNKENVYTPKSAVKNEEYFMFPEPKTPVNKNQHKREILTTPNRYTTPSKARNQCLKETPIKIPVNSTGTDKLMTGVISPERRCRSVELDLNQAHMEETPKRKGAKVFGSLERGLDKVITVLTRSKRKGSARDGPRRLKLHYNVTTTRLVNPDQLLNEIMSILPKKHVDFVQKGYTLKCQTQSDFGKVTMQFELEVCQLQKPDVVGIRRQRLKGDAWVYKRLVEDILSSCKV

`N#Cc1cnc(Nc2cc(NC[C@H]3CNCCO3)c(C(F)(F)F)cn2)cn1` [SRA-737] gave an Activity [1] of 68%, an Activity [2] of 90% and an Activity [3] of 93%. The Activity [4] was 30%, the Activity [5] was 75% and the Activity [6] was 73%. The Activity [7] was 26%, the Activity [8] was 37% and the Activity [9] was 41%. For the same molecule, the Activity [10] was 124%, the Activity [11] was 44% and the Activity [12] was 65%. It also gave an Activity [13] of 102%, an Activity [14] of 31% and an Activity [15] of 38%. It also gave an Activity [16] of 93%, an inhibition [17] of 93% and an IC50 [18] of 1.66 µM. The IC50 [19] was 3.85 µM, the Activity (HT-29 [20]) was “Active” and the Activity (HT-29 [21]) was “Active”. The CL/F [22] was 2.16 L/h/kg, the Activity (Mus musculus [23]) was “Active” and the inhibition (Mus musculus [24]) was “Active”. For the same molecule, the Activity (Mus musculus [25]) was “Active”, the inhibition (Mus musculus [26]) was “Active” and the Activity [27] was “Non-Toxic”.
